Values joined by “and” are separate entries in the source; they are usually repeats but may differ in a detail not shown here. Equal values may be shown once.
Tests used:
U2OS = assay: Multiplex assay against U2OS; format: toxicity, cell-based; conditions: human, number of replicates 2
In short: (§1)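 Live cells were stained at seeding with Hoechst33342, BioTracker Green Microtubule Cytoskeleton Dye, MitoTracker Red and Annexin V Alexa Fluor 680, then imaged on a CQ1 microscope at 37°C and 5% CO2 after compound addition. CellPathfinder machine-learning gating split cells into Hoechst high-intensity objects or normal cells. Normal cells were split into healthy, pyknosed or fragmented nuclei, and pyknosed cells into mitotic or apoptotic. Tubulin, mitochondrial-mass and membrane-permeability phenotypes are per cents of healthy-nucleus cells.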

HEK-293T = assay: Multiplex assay against HEK293T; format: toxicity, cell-based; conditions: human, number of replicates 2; in short: as §1
[1] = 12 h, 1 µM, compound concentration 1 uM
[2] = 12 h, 10 µM, compound concentration 10 uM
[3] = 24 h, 1 µM, compound concentration 1 uM
[4] = 24 h, 10 µM, compound concentration 10 uM
[5] = 48 h, 1 µM, compound concentration 1 uM
[6] = 48 h, 10 µM, compound concentration 10 uM

SMILES: COc1c(OCCCN2CCOCC2)ccc2c1N=C(NC(=O)c1cnc(N)nc1)N1CCN=C21 [COPANLISIB]
- Population Apoptotic (%) (U2OS; [1]): 100% and 76%
- Population Healthy Nuclei (%) (U2OS; [1]): 60% and 87%
- Population Hoechst High Intensity Objects (%) (U2OS; [1]): 0%
- Population Membrane Permeable-Phenotype (%) (U2OS; [1]): 0% and 2%
- Population Mitochondria Different-Phenotype (%) (U2OS; [1]): 0%
- Population Mitotic Cells (%) (U2OS; [1]): 0% and 23%
- Population Normal (%) (U2OS; [1]): 100%
- Population Pyknosed Nuclei (%) (U2OS; [1]): 4% and 7%
- Population Tubulin-Different-Phenotype (%) (U2OS; [1]): 93% and 90%
- Population Apoptotic (%) (U2OS; [2]): 100% and 76%
- Population Healthy Nuclei (%) (U2OS; [2]): 32% and 80%
- Population Hoechst High Intensity Objects (%) (U2OS; [2]): 0%
- Population Mitochondria Different-Phenotype (%) (U2OS; [2]): 10% and 1%
- Population Mitotic Cells (%) (U2OS; [2]): 0% and 24%
- Population Normal (%) (U2OS; [2]): 100%
- Population Pyknosed Nuclei (%) (U2OS; [2]): 16% and 15%
- Population Tubulin-Different-Phenotype (%) (U2OS; [2]): 80%
- Population Apoptotic (%) (U2OS; [3]): 100% and 70%
- Population Healthy Nuclei (%) (U2OS; [3]): 56% and 86%
- Population Hoechst High Intensity Objects (%) (U2OS; [3]): 0%
- Population Membrane Permeable-Phenotype (%) (U2OS; [3]): 0% and 2%
- Population Mitochondria Different-Phenotype (%) (U2OS; [3]): 0% and 1%
- Population Normal (%) (U2OS; [3]): 100%
- Population Pyknosed Nuclei (%) (U2OS; [3]): 8% and 10%
- Population Tubulin-Different-Phenotype (%) (U2OS; [3]): 100% and 89%
- Population Apoptotic (%) (U2OS; [4]): 50% and 64%
- Population Hoechst High Intensity Objects (%) (U2OS; [4]): 2% and 0%
- Population Mitotic Cells (%) (U2OS; [4]): 50% and 35%
- Population Normal (%) (U2OS; [4]): 97% and 100%
- Population Pyknosed Nuclei (%) (U2OS; [4]): 22%
- Population Tubulin-Different-Phenotype (%) (U2OS; [4]): 75% and 84%
- Population Apoptotic (%) (U2OS; [5]): 80% and 72%
- Population Healthy Nuclei (%) (U2OS; [5]): 41% and 88%
- Population Hoechst High Intensity Objects (%) (U2OS; [5]): 4% and 0%
- Population Membrane Permeable-Phenotype (%) (U2OS; [5]): 0% and 2%
- Population Mitochondria Different-Phenotype (%) (U2OS; [5]): 0% and 1%
- Population Mitotic Cells (%) (U2OS; [5]): 20% and 27%
- Population Normal (%) (U2OS; [5]): 96% and 99%
- Population Pyknosed Nuclei (%) (U2OS; [5]): 20% and 8%
- Population Tubulin-Different-Phenotype (%) (U2OS; [5]): 100% and 95%
- Population Apoptotic (%) (U2OS; [6]): 92% and 79%
- Population Hoechst High Intensity Objects (%) (U2OS; [6]): 0% and 1%
- Population Mitochondria Different-Phenotype (%) (U2OS; [6]): 0% and 3%
- Population Mitotic Cells (%) (U2OS; [6]): 7% and 20%
- Population Normal (%) (U2OS; [6]): 100% and 98%
- Population Pyknosed Nuclei (%) (U2OS; [6]): 34% and 35%
- Population Apoptotic (%) (HEK-293T; [1]): 66% and 65%
- Population Fragmented Nuclei (%) (HEK-293T; [1]): 7% and 3%
- Population Healthy Nuclei (%) (HEK-293T; [1]): 66% and 82%
- Population Hoechst High Intensity Objects (%) (HEK-293T; [1]): 14% and 12%
- Population Membrane Permeable-Phenotype (%) (HEK-293T; [1]): 2% and 1%
- Population Mitochondria Different-Phenotype (%) (HEK-293T; [1]): 43% and 39%
- Population Mitotic Cells (%) (HEK-293T; [1]): 33% and 34%
- Population Normal (%) (HEK-293T; [1]): 85% and 87%
- Population Pyknosed Nuclei (%) (HEK-293T; [1]): 25% and 13%
- Population Tubulin-Different-Phenotype (%) (HEK-293T; [1]): 57% and 58%
- Total Cell Count (HEK-293T; [1]): 337 and 345
- Population Apoptotic (%) (HEK-293T; [2]): 67% and 62%
- Population Fragmented Nuclei (%) (HEK-293T; [2]): 7% and 2%
- Population Healthy Nuclei (%) (HEK-293T; [2]): 74% and 83%
- Population Hoechst High Intensity Objects (%) (HEK-293T; [2]): 13% and 11%
- Population Membrane Permeable-Phenotype (%) (HEK-293T; [2]): 1% and 0%
- Population Mitochondria Different-Phenotype (%) (HEK-293T; [2]): 60% and 66%
- Population Mitotic Cells (%) (HEK-293T; [2]): 32% and 37%
- Population Normal (%) (HEK-293T; [2]): 86% and 88%
- Population Pyknosed Nuclei (%) (HEK-293T; [2]): 18% and 13%
- Population Tubulin-Different-Phenotype (%) (HEK-293T; [2]): 68% and 71%
- Total Cell Count (HEK-293T; [2]): 237 and 220
- Population Apoptotic (%) (HEK-293T; [3]): 76% and 67%
- Population Fragmented Nuclei (%) (HEK-293T; [3]): 5% and 3%
- Population Healthy Nuclei (%) (HEK-293T; [3]): 74% and 80%
- Population Hoechst High Intensity Objects (%) (HEK-293T; [3]): 16% and 20%
- Population Membrane Permeable-Phenotype (%) (HEK-293T; [3]): 1%
- Population Mitochondria Different-Phenotype (%) (HEK-293T; [3]): 35% and 33%
- Population Mitotic Cells (%) (HEK-293T; [3]): 23% and 32%
- Population Normal (%) (HEK-293T; [3]): 83% and 79%
- Population Pyknosed Nuclei (%) (HEK-293T; [3]): 20% and 15%
- Population Tubulin-Different-Phenotype (%) (HEK-293T; [3]): 56% and 60%
- Total Cell Count (HEK-293T; [3]): 382 and 316
- Population Apoptotic (%) (HEK-293T; [4]): 80% and 50%
- Population Fragmented Nuclei (%) (HEK-293T; [4]): 6% and 2%
- Population Healthy Nuclei (%) (HEK-293T; [4]): 76% and 82%
- Population Hoechst High Intensity Objects (%) (HEK-293T; [4]): 20% and 16%
- Population Membrane Permeable-Phenotype (%) (HEK-293T; [4]): 2% and 1%
- Population Mitochondria Different-Phenotype (%) (HEK-293T; [4]): 52% and 58%
- Population Mitotic Cells (%) (HEK-293T; [4]): 19% and 50%
- Population Normal (%) (HEK-293T; [4]): 79% and 83%
- Population Pyknosed Nuclei (%) (HEK-293T; [4]): 17% and 15%

From ChEMBL document CHEMBL5303300, “EUbOPEN Chemogenomics Library - Multiplex” (2023)
